Test results from ChEMBL document CHEMBL5257027 (Eur J Med Chem, 2016).

Legend:
[1] = system: Panel melanoma (Carcinoma cell lines); assay: Antiproliferative activity against human Panel melanoma (9 Carcinoma cell lines) assessed as reduction in mean cell growth; type: functional
How it was run: (§1)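 NCI five-dose testing across the 58-line panel gives GI50, TGI and LC50 for each line. Subpanel lines report mean GI50 for each of the nine cancer types.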

[2] = Antiproliferative activity against human Panel NCI-58 (58 Carcinoma cell lines) assessed as reduction in mean cell growth at 10 uM; type: functional; parameters: scale not given: the % may be the effect or the level left
How it was run: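 NCI 58-cell-line screen covering leukemia, NSCLC, colon, CNS, melanoma, ovarian, renal, prostate and breast lines. Compounds given once at […] (micromolar per the line). Percent inhibition taken as 100 minus growth percent. Panel line reports the mean over all 58 lines.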

[3] = system: Panel colon (Carcinoma cell lines); assay: Antiproliferative activity against human Panel colon (7 Carcinoma cell lines) assessed as reduction in mean cell growth; type: functional; how it was run: as §1
[4] = system: Panel leukemia (Carcinoma cell lines); assay: Antiproliferative activity against human Panel leukemia (5 Carcinoma cell lines) assessed as reduction in mean cell growth; type: functional; how it was run: as §1
[5] = system: Panel renal (Carcinoma cell lines); assay: Antiproliferative activity against human Panel renal (8 Carcinoma cell lines) assessed as reduction in mean cell growth; type: functional; how it was run: as §1
[6] = system: Panel ovarian (Carcinoma cell lines); assay: Antiproliferative activity against human Panel ovarian (7 Carcinoma cell lines) assessed as reduction in mean cell growth; type: functional; how it was run: as §1
[7] = system: Panel breast (Carcinoma cell lines); assay: Antiproliferative activity against human Panel breast (6 Carcinoma cell lines) assessed as reduction in mean cell growth; type: functional; how it was run: as §1
[8] = system: Panel CNS (Carcinoma cell lines); assay: Antiproliferative activity against human Panel CNS (6 Carcinoma cell lines) assessed as reduction in mean cell growth; type: functional; how it was run: as §1
[9] = system: Panel prostate (Carcinoma cell lines); assay: Antiproliferative activity against human Panel prostate (2 Carcinoma cell lines) assessed as reduction in mean cell growth; type: functional; how it was run: as §1
[10] = Antiproliferative activity against human Panel non-small cell lung cancer (8 Carcinoma cell lines) assessed as reduction in mean cell growth; type: functional; conditions: Non-small cell lung cancer cell line; how it was run: as §1
[11] = system: MDA-MB-468; assay: Antiproliferative activity against human MDA-MB-468 cells assessed as reduction in cell growth; type: functional; how it was run: as §1
[12] = system: COLO 205; assay: Antiproliferative activity against human COLO 205 cells assessed as reduction in cell growth; type: functional; how it was run: as §1
[13] = system: K562; assay: Cytotoxicity against human k562 cells; type: functional; conditions: read-out: LC50 (the source's name)
How it was run: (§2)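 Run in the US NCI 58-cell-line screen covering nine cancer types (leukemia, NSCLC, colon, CNS, melanoma, ovarian, renal, prostate, breast). Five-dose mode gave GI50, TGI and LC50 values for each cell line. In the single-dose pre-screen, % inhibition was taken as 100 minus growth percentage.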

[14] = molecular target: Epidermal growth factor receptor (Homo sapiens) (UniProt P00533); assay: Inhibition of EGFR (unknown origin) at 10 uM using […] as substrate incubated for 40 mins in presence of [gamma33P]ATP by scintillation counting based hotspot kinase assay relative to control
[15] = system: COLO 205; assay: Cytotoxicity against human COLO 205 cells; type: functional; how it was run: as §2
[16] = system: SK-MEL-5; assay: Antiproliferative activity against human SK-MEL-5 cells assessed as reduction in cell growth; type: functional; how it was run: as §1
[17] = system: HCT-15; assay: Cytotoxicity against human HCT-15 cells; type: functional; conditions: read-out: LC50 (the source's name); how it was run: as §2
[18] = system: SNB-75; assay: Antiproliferative activity against human SNB-75 cells assessed as reduction in cell growth; type: functional; how it was run: as §1
[19] = system: Serine/threonine-protein kinase B-raf (Homo sapiens), P15056 [V600E]; assay: Inhibition of B-RAF V600E mutant (unknown origin) at 10 uM using […] as substrate incubated for 40 mins in presence of [gamma33P]ATP by scintillation counting based hotspot kinase assay relative to control
[20] = system: PC-3; assay: Cytotoxicity against human PC-3 cells; type: functional; how it was run: as §2
[21] = molecular target: Tyrosine-protein kinase ABL1 (Homo sapiens) (UniProt P00519); assay: Inhibition of ABL (unknown origin) at 10 uM using […] as substrate incubated for 40 mins in presence of [gamma33P]ATP by scintillation counting based hotspot kinase assay relative to control
[22] = system: NCI/ADR-RES; assay: Antiproliferative activity against human NCI/ADR-RES cells assessed as reduction in cell growth; type: functional; how it was run: as §1
[23] = system: PC-3; assay: Antiproliferative activity against human PC-3 cells assessed as total growth inhibition; type: functional; how it was run: as §1
[24] = system: SNB-75; assay: Cytotoxicity against human SNB-75 cells; type: functional; conditions: read-out: LC50 (the source's name); how it was run: as §2
[25] = molecular target: RAF proto-oncogene serine/threonine-protein kinase (Homo sapiens, UniProt P04049); assay: Inhibition of RAF1 (unknown origin) at 10 uM using […] as substrate incubated for 40 mins in presence of [gamma33P]ATP by scintillation counting based hotspot kinase assay relative to control
[26] = system: RXF 393; assay: Antiproliferative activity against human RXF 393 cells assessed as reduction in cell growth; type: functional; how it was run: as §1
[27] = system: K562; assay: Antiproliferative activity against human K562 cells assessed as reduction in cell growth; type: functional; how it was run: as §1
[28] = system: HOP-92; assay: Antiproliferative activity against human HOP-92 cells assessed as total growth inhibition; type: functional; how it was run: as §1
[29] = system: HOP-92; assay: Cytotoxicity against human HOP-92 cells; type: functional; how it was run: as §2
[30] = system: K562; assay: Antiproliferative activity against human K562 cells assessed as total growth inhibition; type: functional; how it was run: as §1
[31] = system: NCI/ADR-RES; assay: Antiproliferative activity against human NCI/ADR-RES cells assessed as total growth inhibition; type: functional; how it was run: as §1
[32] = system: HOP-92; assay: Antiproliferative activity against human HOP-92 cells assessed as reduction in cell growth; type: functional; how it was run: as §1
[33] = system: SK-MEL-5; assay: Cytotoxicity against human SK-MEL-5 cells; type: functional; how it was run: as §2
[34] = system: COLO 205; assay: Antiproliferative activity against human COLO 205 cells assessed as total growth inhibition; type: functional; how it was run: as §1
[35] = system: SK-MEL-5; assay: Antiproliferative activity against human SK-MEL-5 cells assessed as total growth inhibition; type: functional; how it was run: as §1
[36] = system: HCT-15; assay: Antiproliferative activity against human HCT-15 cells assessed as reduction in cell growth; type: functional; how it was run: as §1
[37] = system: NCI/ADR-RES; assay: Cytotoxicity against human NCI/ADR-RES cells; type: functional; how it was run: as §2
[38] = system: RXF 393; assay: Antiproliferative activity against human RXF 393 cells assessed as total growth inhibition; type: functional; how it was run: as §1
[39] = system: MDA-MB-468; assay: Antiproliferative activity against human MDA-MB-468 cells assessed as total growth inhibition; type: functional; how it was run: as §1
[40] = system: SNB-75; assay: Antiproliferative activity against human SNB-75 cells assessed as total growth inhibition; type: functional; how it was run: as §1
[41] = system: RXF 393; assay: Cytotoxicity against human RXF 393 cells; type: functional; how it was run: as §2
[42] = molecular target: Serine/threonine-protein kinase B-raf (Homo sapiens) (UniProt P15056); assay: Inhibition of B-RAF (unknown origin) at 10 uM using […] as substrate incubated for 40 mins in presence of [gamma33P]ATP by scintillation counting based hotspot kinase assay relative to control
[43] = system: HCT-15; assay: Antiproliferative activity against human HCT-15 cells assessed as total growth inhibition; type: functional; how it was run: as §1
[44] = species on record: Homo sapiens; assay: Inhibition of ABL […] mutant (unknown origin) at 10 uM using […] as substrate incubated for 40 mins in presence of [gamma33P]ATP by scintillation counting based hotspot kinase assay relative to control
[45] = system: PC-3; assay: Antiproliferative activity against human PC-3 cells assessed as reduction in cell growth; type: functional; how it was run: as §1

Tyrosine-protein kinase ABL1 (Homo sapiens), sequence (P00519 whole entry): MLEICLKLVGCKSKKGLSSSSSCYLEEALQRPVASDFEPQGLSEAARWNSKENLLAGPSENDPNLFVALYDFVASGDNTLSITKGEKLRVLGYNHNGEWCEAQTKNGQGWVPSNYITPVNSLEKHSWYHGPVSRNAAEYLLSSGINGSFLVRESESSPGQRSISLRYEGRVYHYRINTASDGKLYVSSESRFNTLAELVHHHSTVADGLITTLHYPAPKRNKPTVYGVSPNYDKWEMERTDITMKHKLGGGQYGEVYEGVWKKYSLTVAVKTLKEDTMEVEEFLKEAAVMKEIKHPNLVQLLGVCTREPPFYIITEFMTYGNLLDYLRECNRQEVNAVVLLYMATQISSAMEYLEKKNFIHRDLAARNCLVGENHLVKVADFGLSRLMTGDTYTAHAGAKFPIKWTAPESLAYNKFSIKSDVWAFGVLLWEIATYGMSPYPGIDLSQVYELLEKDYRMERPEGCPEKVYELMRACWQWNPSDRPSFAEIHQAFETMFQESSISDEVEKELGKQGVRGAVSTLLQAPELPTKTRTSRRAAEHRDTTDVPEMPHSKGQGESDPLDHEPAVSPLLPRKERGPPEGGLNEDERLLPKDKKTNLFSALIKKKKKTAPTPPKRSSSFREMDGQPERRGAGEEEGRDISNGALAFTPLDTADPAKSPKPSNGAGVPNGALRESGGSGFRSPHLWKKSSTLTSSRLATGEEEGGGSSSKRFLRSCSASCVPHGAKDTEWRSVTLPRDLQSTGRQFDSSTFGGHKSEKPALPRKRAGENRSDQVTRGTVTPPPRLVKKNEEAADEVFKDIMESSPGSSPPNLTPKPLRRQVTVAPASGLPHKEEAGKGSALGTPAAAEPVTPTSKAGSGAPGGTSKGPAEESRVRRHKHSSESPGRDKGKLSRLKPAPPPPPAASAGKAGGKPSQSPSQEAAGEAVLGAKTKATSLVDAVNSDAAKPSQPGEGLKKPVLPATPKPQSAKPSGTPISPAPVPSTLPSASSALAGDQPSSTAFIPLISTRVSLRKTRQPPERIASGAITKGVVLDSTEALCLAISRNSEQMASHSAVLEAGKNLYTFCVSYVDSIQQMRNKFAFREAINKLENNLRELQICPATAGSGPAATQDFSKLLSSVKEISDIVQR
Serine/threonine-protein kinase B-raf (Homo sapiens), sequence (P15056 whole entry): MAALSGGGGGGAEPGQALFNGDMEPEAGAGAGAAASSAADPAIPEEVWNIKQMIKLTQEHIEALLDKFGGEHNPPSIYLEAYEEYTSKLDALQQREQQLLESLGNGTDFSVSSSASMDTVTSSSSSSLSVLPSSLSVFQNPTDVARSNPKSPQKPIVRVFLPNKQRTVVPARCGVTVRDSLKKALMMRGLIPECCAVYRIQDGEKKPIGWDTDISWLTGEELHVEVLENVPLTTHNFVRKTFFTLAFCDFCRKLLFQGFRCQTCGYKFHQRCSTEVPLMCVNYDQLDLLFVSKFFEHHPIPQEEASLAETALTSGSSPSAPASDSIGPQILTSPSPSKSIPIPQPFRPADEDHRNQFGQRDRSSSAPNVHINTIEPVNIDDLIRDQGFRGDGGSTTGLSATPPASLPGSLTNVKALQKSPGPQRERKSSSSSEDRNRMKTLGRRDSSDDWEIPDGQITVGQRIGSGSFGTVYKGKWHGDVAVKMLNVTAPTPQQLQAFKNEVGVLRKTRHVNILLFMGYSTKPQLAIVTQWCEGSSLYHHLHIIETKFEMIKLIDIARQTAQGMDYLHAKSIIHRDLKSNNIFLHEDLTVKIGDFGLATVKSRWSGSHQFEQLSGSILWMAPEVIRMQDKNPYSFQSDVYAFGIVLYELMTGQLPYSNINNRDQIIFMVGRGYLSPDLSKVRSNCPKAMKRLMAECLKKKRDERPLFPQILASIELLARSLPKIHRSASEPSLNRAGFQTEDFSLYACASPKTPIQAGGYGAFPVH
Epidermal growth factor receptor (Homo sapiens), sequence (P00533 whole entry): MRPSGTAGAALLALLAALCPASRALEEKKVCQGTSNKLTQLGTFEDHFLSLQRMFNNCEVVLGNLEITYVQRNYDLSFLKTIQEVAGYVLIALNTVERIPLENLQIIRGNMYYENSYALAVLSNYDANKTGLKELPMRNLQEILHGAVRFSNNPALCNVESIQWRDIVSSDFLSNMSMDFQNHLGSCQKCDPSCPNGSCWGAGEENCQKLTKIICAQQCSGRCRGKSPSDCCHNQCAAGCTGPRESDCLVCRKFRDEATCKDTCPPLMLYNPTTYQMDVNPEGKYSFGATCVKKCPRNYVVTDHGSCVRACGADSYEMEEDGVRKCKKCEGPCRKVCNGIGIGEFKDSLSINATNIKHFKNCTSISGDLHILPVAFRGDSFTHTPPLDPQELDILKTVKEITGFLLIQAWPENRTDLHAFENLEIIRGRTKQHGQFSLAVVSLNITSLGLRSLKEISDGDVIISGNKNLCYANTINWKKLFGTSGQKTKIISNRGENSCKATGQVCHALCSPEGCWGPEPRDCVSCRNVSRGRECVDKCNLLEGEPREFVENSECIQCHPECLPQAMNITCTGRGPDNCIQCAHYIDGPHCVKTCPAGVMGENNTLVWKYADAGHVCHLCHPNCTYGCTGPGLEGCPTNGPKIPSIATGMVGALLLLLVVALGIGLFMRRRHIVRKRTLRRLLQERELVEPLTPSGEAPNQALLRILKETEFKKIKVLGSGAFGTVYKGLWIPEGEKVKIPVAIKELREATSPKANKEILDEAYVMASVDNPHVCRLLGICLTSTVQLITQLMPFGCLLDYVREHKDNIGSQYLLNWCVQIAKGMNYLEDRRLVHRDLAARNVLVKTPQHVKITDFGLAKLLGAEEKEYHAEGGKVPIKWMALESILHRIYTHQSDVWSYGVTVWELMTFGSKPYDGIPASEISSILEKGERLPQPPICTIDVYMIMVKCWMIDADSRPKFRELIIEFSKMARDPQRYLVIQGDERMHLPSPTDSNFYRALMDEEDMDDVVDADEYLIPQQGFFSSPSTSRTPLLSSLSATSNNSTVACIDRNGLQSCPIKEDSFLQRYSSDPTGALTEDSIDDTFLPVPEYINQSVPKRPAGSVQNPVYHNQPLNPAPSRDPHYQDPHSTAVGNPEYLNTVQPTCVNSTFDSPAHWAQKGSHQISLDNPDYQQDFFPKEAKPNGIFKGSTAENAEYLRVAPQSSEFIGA
Serine/threonine-protein kinase B-raf (Homo sapiens), P15056 [V600E], sequence (P15056 whole entry V600E): as the sequence (P15056 whole entry) above, with V600E counted along it
RAF proto-oncogene serine/threonine-protein kinase, sequence (P04049 whole entry): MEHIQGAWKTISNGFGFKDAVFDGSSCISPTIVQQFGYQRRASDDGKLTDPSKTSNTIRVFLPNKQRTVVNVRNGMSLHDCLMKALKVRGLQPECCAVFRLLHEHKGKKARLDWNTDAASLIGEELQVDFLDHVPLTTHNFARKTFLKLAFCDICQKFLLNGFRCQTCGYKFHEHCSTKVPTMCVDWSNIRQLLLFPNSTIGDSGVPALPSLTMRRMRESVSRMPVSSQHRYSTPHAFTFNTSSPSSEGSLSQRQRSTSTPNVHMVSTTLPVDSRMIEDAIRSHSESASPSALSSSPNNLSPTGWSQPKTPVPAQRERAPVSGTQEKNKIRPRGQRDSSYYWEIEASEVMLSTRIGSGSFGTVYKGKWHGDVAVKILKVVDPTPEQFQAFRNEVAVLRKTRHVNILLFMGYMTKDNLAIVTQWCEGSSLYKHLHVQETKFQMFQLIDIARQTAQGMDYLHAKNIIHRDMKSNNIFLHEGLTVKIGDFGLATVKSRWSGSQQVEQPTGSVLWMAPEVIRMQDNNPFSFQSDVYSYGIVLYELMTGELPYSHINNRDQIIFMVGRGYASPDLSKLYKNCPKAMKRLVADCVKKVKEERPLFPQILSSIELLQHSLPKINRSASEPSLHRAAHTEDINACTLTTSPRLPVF

Compound `COc1cccc(-c2nn(-c3ccccc3)cc2-c2ccnc(NCCNC(=O)Nc3ccc(Cl)c(Cl)c3)c2)c1` has a GI50 [1] of 4.15 µM, an Activity [2] of over 80% and a GI50 [3] of 3.73 µM. For the same compound, the GI50 [4] was 3.4 µM, the GI50 [5] was 4.63 µM and the GI50 [6] was 4.72 µM. It also gave a GI50 [7] of 3.35 µM, a GI50 [8] of 7.19 µM and a GI50 [9] of 5.95 µM. It also gave a GI50 [10] of 3.02 µM.

`COc1cccc(-c2nn(-c3ccccc3)cc2-c2ccnc(NCCNC(=O)Nc3cccc(C(F)(F)F)c3)c2)c1` gave a GI50 [11] of 1.7 µM, a GI50 [12] of 1.88 µM and a CC50 [13] of 100 µM. The inhibition [14] was -2.09%, the LC50 (lethal concentration 50%) [15] was 6.95 µM and the GI50 [16] was 1.73 µM. It also gave a GI50 [1] of 1.91 µM, an Activity [2] of over 80% and a CC50 [17] of 100 µM. It also gave a GI50 [3] of 1.98 µM, a GI50 [18] of 1.62 µM and an inhibition [19] of 36.2%. The LC50 [20] was 100 µM, the GI50 [4] was 2.04 µM and the inhibition [21] was 13.4%. For the same compound, the GI50 [22] was 2.22 µM, the TGI [23] was 15.7 µM and the CC50 [24] was 100 µM. For the same compound, the inhibition [25] was 45.1%, the GI50 [26] was 1.53 µM and the GI50 [27] was 2.13 µM. The TGI [28] was 7.65 µM, the LC50 [29] was 100 µM and the TGI [30] was 100 µM. The GI50 [5] was 2.14 µM, the GI50 [6] was 2.54 µM and the TGI [31] was 5.75 µM. It also gave a GI50 [32] of 1.46 µM, an LC50 [33] of 7.82 µM and a TGI [34] of 3.34 µM. For the same compound, the GI50 [7] was 2.23 µM, the TGI [35] was 3.55 µM and the GI50 [8] was 2.07 µM. The GI50 [36] was 1.7 µM, the LC50 [37] was 100 µM and the GI50 [9] was 3.09 µM. For the same compound, the TGI [38] was 4.63 µM, the TGI [39] was 3.5 µM and the TGI [40] was 100 µM. For the same compound, the LC50 [41] was 25 µM, the inhibition [42] was 14% and the TGI [43] was 4.7 µM. It also gave an inhibition [44] of 2.92%, a GI50 [45] of 2.02 µM and a GI50 [10] of 2.03 µM.

With `COc1cccc(-c2nn(-c3ccccc3)cc2-c2ccnc(NCCCNC(=O)c3cccc(C(F)(F)F)c3)c2)c1` the GI50 [11] was 1.95 µM, the GI50 [12] was 3.33 µM and the GI50 [16] was 1.54 µM. It also gave a GI50 [18] of 17 µM, a GI50 [22] of 3.54 µM and a GI50 [26] of 2.2 µM. The GI50 [27] was 3.69 µM, the GI50 [32] was 2.48 µM and the GI50 [36] was 3.4 µM. It also gave a GI50 [45] of 3.18 µM.
